From ChEMBL document CHEMBL1255514, “Discovery of 8-azabicyclo[3.2.1]octan-3-yloxy-benzamides as selective antagonists of the kappa opioid receptor. Part 1” (Bioorg Med Chem Lett, 2010)

Columns and labels:
[1] = biological target: T1, Kappa-type opioid receptor (Homo sapiens, UniProt P41145); assay: Binding affinity to kappa opioid receptor
[2] = biological target: T1, Kappa-type opioid receptor; assay: Antagonist activity at human kappa opioid receptor assessed as inhibition of dynorphin A-induced [35S]GTPgammaS binding; format: functional
[3] = biological target: Mu-type opioid receptor (Homo sapiens, UniProt P35372); assay: Antagonist activity at human mu opioid receptor assessed as inhibition of DAMGO-stimulated [35S]GTPgammaS binding; format: functional
Mu-type opioid receptor, sequence (P35372 whole entry): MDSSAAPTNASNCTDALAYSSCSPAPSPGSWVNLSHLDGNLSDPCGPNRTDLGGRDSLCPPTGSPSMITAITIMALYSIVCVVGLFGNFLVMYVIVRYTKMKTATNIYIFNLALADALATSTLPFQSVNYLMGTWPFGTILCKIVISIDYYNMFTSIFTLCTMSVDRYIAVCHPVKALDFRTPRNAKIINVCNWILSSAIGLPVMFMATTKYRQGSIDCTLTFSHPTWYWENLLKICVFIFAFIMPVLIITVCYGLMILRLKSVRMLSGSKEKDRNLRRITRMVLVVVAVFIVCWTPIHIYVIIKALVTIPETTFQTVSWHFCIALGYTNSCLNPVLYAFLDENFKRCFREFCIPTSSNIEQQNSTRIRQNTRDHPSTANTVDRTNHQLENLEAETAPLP

[4] = biological target: Delta-type opioid receptor (Homo sapiens, UniProt P41143); assay: Antagonist activity at human delta opioid receptor assessed as inhibition of SNC80-stimulated [35S]GTPgammaS binding; format: functional
Delta-type opioid receptor, sequence (P41143 whole entry): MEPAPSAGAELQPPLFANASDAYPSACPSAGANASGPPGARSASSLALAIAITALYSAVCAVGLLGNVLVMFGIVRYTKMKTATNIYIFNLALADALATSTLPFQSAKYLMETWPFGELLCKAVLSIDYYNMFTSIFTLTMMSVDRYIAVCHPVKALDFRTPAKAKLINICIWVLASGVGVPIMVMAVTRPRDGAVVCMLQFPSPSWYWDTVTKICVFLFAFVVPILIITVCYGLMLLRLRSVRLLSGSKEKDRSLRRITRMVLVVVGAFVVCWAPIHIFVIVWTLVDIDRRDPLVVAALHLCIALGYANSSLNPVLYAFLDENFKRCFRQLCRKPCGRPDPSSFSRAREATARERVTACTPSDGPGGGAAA

[5] = Apparent permeability from apical to basolateral side of MDCK cells expressing MDR1; format: ADME, cell-based, Canis lupus familiaris; conditions: dog
In short: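 MDCK cells stably expressing human MDR1 P-glycoprotein grown as monolayer; apical-to-basolateral transport rate reported in nm/s.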

[6] = test system: Plasma; assay: Fraction unbound in rat plasma; format: ADME, cell-free
[7] = Intrinsic clearance in rat liver microsomes; format: ADME, Microsome
In short: (§1)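 Standard liver microsomal stability protocol using human or rat liver microsomes; intrinsic clearance expressed per mg microsomal protein per minute.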

[8] = Intrinsic clearance in human liver microsomes; format: ADME, Microsome; in short: as §1
[9] = biological target: Voltage-gated inwardly rectifying potassium channel KCNH2 (Homo sapiens, UniProt Q12809)
Voltage-gated inwardly rectifying potassium channel KCNH2, sequence (Q12809 whole entry): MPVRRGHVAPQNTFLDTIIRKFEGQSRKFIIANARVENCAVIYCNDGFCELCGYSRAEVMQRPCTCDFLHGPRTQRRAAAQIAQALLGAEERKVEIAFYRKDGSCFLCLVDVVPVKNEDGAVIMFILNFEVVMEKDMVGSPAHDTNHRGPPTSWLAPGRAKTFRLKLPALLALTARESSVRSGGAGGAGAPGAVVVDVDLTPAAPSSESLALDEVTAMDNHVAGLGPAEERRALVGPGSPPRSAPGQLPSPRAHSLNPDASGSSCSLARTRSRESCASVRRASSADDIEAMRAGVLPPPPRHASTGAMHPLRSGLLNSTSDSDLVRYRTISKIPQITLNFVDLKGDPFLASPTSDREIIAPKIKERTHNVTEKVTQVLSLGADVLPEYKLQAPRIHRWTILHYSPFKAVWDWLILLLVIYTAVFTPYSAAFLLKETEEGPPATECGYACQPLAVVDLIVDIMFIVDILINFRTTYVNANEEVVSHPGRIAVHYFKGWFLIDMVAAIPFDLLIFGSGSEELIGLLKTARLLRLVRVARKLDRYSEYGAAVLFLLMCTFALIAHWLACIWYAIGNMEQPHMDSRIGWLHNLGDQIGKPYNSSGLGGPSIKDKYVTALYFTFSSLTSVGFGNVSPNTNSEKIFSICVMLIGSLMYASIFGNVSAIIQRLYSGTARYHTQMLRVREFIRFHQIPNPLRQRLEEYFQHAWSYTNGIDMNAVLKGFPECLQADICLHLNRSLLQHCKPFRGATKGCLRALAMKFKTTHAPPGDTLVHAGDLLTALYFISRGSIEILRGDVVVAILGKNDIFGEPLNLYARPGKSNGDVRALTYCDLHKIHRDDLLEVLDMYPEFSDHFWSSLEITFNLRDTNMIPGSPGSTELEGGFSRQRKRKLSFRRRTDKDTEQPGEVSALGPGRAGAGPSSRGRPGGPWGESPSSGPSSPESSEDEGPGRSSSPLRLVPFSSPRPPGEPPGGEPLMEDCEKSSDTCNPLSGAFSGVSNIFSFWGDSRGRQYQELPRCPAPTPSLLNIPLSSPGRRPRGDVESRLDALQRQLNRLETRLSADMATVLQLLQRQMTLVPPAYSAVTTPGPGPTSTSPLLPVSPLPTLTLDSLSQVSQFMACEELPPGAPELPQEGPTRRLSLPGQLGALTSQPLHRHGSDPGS

[10] = Ratio of drug level in brain to plasma in Sprague-Dawley rat at 5 umol/kg, iv; format: ADME, organism-based; conditions: brain and plasma, read-out: BPR
In short: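 Total brain and plasma concentrations measured 2 h after a 5 µmol/kg intravenous infusion in rats; brain/plasma ratio calculated.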

[11] = test system: Rattus norvegicus; assay: Antidiuretic activity against U50488-induced diuresis in sc dosed Sprague-Dawley rat; format: functional; conditions: Urine, read-out: ID50 (the source's name)
[12] = Clearance in Sprague-Dawley rat at 2 umol/kg, iv; format: ADME, organism-based; conditions: in vivo
[13] = Half life in Sprague-Dawley rat at 2 umol/kg, iv; format: ADME, organism-based; conditions: in vivo
[14] = Oral bioavailability in Sprague-Dawley rat at 6 umol/kg, po; format: ADME, organism-based; conditions: in vivo
[15] = Volume of distribution at steady state in Sprague-Dawley rat at 2 umol/kg, iv; format: ADME, organism-based; conditions: in vivo, read-out: Vdss

T1 sequence (P41145 whole entry): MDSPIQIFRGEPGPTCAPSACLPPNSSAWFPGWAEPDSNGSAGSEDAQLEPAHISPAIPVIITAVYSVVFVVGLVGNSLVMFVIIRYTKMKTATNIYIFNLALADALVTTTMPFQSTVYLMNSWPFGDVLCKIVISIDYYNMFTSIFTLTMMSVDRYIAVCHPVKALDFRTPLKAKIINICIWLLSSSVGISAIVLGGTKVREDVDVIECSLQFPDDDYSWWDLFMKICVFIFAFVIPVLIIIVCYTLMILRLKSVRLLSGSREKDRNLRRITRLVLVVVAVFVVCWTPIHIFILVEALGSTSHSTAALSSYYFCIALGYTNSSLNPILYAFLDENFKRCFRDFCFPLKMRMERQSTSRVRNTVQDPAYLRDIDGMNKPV

Structure (SMILES) | IC50 [2] [nM] | IC50 [3] [nM] | IC50 [4] [nM] | also measured
CC(C)[C@@H](CN1CC[C@@](C)(c2cccc(O)c2)[C@@H](C)C1)NC(=O)[C@H]1Cc2ccccc2CN1 | 0.5 | 41 | 1280 | Ki [1]: 0.3 nM
Cc1ccc(CN2[C@@H]3CC[C@H]2C[C@H](Oc2cccc(C(N)=O)c2)C3)o1 | 386 | 10900 | 22000 | 
NC(=O)c1cccc(OC2CCN(CC3CC3)CC2)c1 | 28200 |  |  | Ki [1]: 146 nM
C[C@H](c1ccccc1)N1[C@@H]2CC[C@H]1C[C@H](Oc1cccc(C(N)=O)c1)C2 | 683 | > 24400 |  | 
C[C@@H](c1ccccc1)N1[C@@H]2CC[C@H]1C[C@H](Oc1cccc(C(N)=O)c1)C2 | 20500 | > 30000 |  | 
O=C(Nc1cccc(NC(=O)c2cccc(N3CCOCC3)c2)c1)c1cccc(OC2CCN(CC3CC3)CC2)c1 | 77 | > 30000 | > 30000 | Ki [1]: 0.5 nM; Papp A→B [5]: < 1 ×10⁻⁶ cm/s
Cc1ccc([C@@H](C)N2[C@@H]3CC[C@H]2C[C@H](Oc2cccc(C(N)=O)c2)C3)s1 | 111 |  |  | 
COc1cccc([C@@H](C)N2[C@@H]3CC[C@H]2C[C@H](Oc2cccc(C(N)=O)c2)C3)c1 | 46 | 1050 |  | 
NC(=O)c1cccc(OC2CCN(Cc3ccccc3)CC2)c1 | 585 | > 30000 | > 30000 | Ki [1]: 75 nM
Cc1ccc([C@@H](C)N2[C@@H]3CC[C@H]2C[C@H](Oc2cccc(C(N)=O)c2)C3)cn1 |  |  |  | PPB [6]: 81%; microsomal CLint [7]: 14 µL/min/mg; microsomal CLint [8]: < 4 µL/min/mg; Papp A→B [5]: 9.1 ×10⁻⁶ cm/s
C[C@H](c1ccnc(Cl)c1)N1[C@@H]2CC[C@H]1C[C@H](Oc1cccc(C(N)=O)c1)C2 | 307 | 22900 |  | 
NC(=O)c1cccc(O[C@@H]2C[C@H]3CC[C@@H](C2)N3Cc2cccs2)c1 | 215 | 9360 | > 30000 | IC50 [9]: 430 nM
Cc1ccc(CN2[C@@H]3CC[C@H]2C[C@H](Oc2cccc(C(N)=O)c2)C3)s1 |  |  |  | Kp [10]: 4; PPB [6]: 50%; microsomal CLint [7]: 379 µL/min/mg; ED50 [11]: 0.006 µmol/kg; microsomal CLint [8]: 31 µL/min/mg; clearance [12]: 113 mL/min/kg; Papp A→B [5]: 13 ×10⁻⁶ cm/s; half-life [13]: 1 h; bioavailability [14]: 1.7%; Vd [15]: 5.1 L/kg
NC(=O)c1cccc(O[C@@H]2C[C@H]3CC[C@@H](C2)N3CCc2ccccc2)c1 | 754 | 424 | 2150 | 
NC(=O)c1cccc(O[C@@H]2C[C@H]3CC[C@@H](C2)N3CCCc2ccccc2)c1 | 342 | 659 | 4000 | 
Cc1ccc(CN2[C@@H]3CC[C@H]2C[C@H](Oc2cccc(C(N)=O)c2)C3)cc1 | 49 | 482 | 10900 | 
Cc1ccccc1CN1[C@@H]2CC[C@H]1C[C@H](Oc1cccc(C(N)=O)c1)C2 |  | 17600 | > 30000 | 
NC(=O)c1cccc(O[C@@H]2C[C@H]3CC[C@@H](C2)N3Cc2ccncc2)c1 |  |  | > 24700 | 

Structure (SMILES) | IC50 [2] [nM] | IC50 [3] [nM] | IC50 [4] [nM] | also measured
NC(=O)c1cccc(O[C@@H]2C[C@H]3CC[C@@H](C2)N3Cc2cccnc2)c1 | 431 | 2890 | > 21900 | 
NC(=O)c1cccc(O[C@@H]2C[C@H]3CC[C@@H](C2)N3Cc2ccccn2)c1 | 3160 | 19000 | > 30000 | IC50 [9]: 1900 nM
CN1[C@@H]2CC[C@H]1C[C@H](Oc1cccc(C(N)=O)c1)C2 | 12600 |  |  | 
NC(=O)c1cccc(O[C@@H]2C[C@H]3CC[C@@H](C2)N3CC2CC2)c1 | 6690 | > 30000 | > 30000 | 
NC(=O)c1cccc(O[C@@H]2C[C@H]3CC[C@@H](C2)N3CC2CCCCC2)c1 |  |  |  | Kp [10]: 5; microsomal CLint [7]: 196 µL/min/mg; microsomal CLint [8]: < 4 µL/min/mg; clearance [12]: 184 mL/min/kg; Papp A→B [5]: 8.3 ×10⁻⁶ cm/s; half-life [13]: 1 h; bioavailability [14]: 1.8%; Vd [15]: 9.5 L/kg
NC(=O)c1cccc(O[C@@H]2C[C@H]3CC[C@@H](C2)N3Cc2ccc3c(c2)OCO3)c1 | 11 | 307 | 4840 | 
CS(=O)(=O)Cc1ccc(CN2[C@@H]3CC[C@H]2C[C@H](Oc2cccc(C(N)=O)c2)C3)cc1 | 39 | 576 | 5390 | 
Cn1cc(CN2[C@@H]3CC[C@H]2C[C@H](Oc2cccc(C(N)=O)c2)C3)cn1 | 524 | 9430 | > 27300 | 
NC(=O)c1cccc(O[C@@H]2C[C@H]3CC[C@@H](C2)N3CC(=O)N2CCCC2)c1 | 3410 | 21100 | > 30000 | IC50 [9]: > 33000 nM
NC(=O)c1cccc(O[C@@H]2C[C@H]3CC[C@@H](C2)N3CC(=O)Nc2ccccc2)c1 | 345 | 253 | 2670 | IC50 [9]: 720 nM
CC(c1ccccc1)N1[C@@H]2CC[C@H]1C[C@H](Oc1cccc(C(N)=O)c1)C2 (stereo partly specified) | 1000 | 19800 |  | 
Cc1ccc(C(C)N2[C@@H]3CC[C@H]2C[C@H](Oc2cccc(C(N)=O)c2)C3)s1 (stereo partly specified) | 355 |  |  | 
Cc1ccccc1C(C)N1[C@@H]2CC[C@H]1C[C@H](Oc1cccc(C(N)=O)c1)C2 (stereo partly specified) | 846 | 16800 |  | 
NC(=O)c1cccc(O[C@@H]2C[C@H]3CC[C@@H](C2)N3C2CCCc3ccccc32)c1 (stereo partly specified) | 2190 | 22700 |  | 
NC(=O)c1cccc(O[C@@H]2C[C@H]3CC[C@@H](C2)N3C2CCCCC2)c1 | 1130 | 9410 |  | 
CC(C)(c1ccccc1)N1[C@@H]2CC[C@H]1C[C@H](Oc1cccc(C(N)=O)c1)C2 | 13300 |  |  | 
NC(=O)c1cccc(O[C@@H]2C[C@H]3CC[C@@H](C2)N3C2(c3ccccc3)CC2)c1 | 24200 | > 30000 |  | 
CC(c1ccncc1)N1[C@@H]2CC[C@H]1C[C@H](Oc1cccc(C(N)=O)c1)C2 (stereo partly specified) |  | > 30000 |  | 
